The values that follow come from ChEMBL document CHEMBL5649170, “Sustained microglial depletion with CSF1R inhibitor impairs parenchymal plaque development in an Alzheimer's disease model” (Nat Commun, 2019).

Usually pIC50 stands for the IC50 on a negative log10 scale, so that one unit is a factor of ten. Low readings indicate a large IC50, high ones a small IC50. The half-life is how long it takes for the measured level to halve. Read a high half-life as slow decline.

Data set [1] in a line: Drug concentration in wildtype mouse plasma at 75 ppm administered as rodent chow starting from 1.5 months and measured after 5 months. In kind it is ADME, cell-free. The conditions noted are these: route po, time 3.5 months. The procedure, abridged:
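WT or 5xFAD mice were fed PLX3397 in AIN-76A chow at 600 ppm or 75 ppm from 1.5 to 5 months of age. Terminal brain and plasma drug concentrations were determined at study end.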

For data set [2], the target named is Serine/threonine-protein kinase BRSK1 (Homo sapiens, UniProt Q8TDC3). Briefly: Inhibition of BRSK1 (unknown origin).
In data set [3] the target is Cyclin-dependent kinase 1/cyclin B1 (Homo sapiens, UniProt P06493). Briefly: Inhibition of CDK1/CyclinB (unknown origin). Type of data set: protein-complex assay.
Data set [4] deals with Casein kinase I isoform epsilon (Homo sapiens, UniProt P49674). Briefly: Inhibition of CSNK1E (unknown origin).
For the next data set, the target named is Ephrin type-A receptor 5 (Homo sapiens, UniProt P54756). Briefly: Inhibition of EPHA5 (unknown origin).
In data set [5] the target is Glycogen synthase kinase-3 beta (Homo sapiens, UniProt P49841). Briefly: Inhibition of GSK3B (unknown origin).
In data set [6] the target is Serine/threonine-protein kinase PLK1 (Homo sapiens, UniProt P53350). Briefly: Inhibition of PLK1 (unknown origin).
Data set [7] has as its target Ribosomal protein S6 kinase alpha-6 (Homo sapiens, UniProt Q9UK32). Briefly: Inhibition of RPS6KA6 (unknown origin).
Data set [8] has as its target Serine/threonine-protein kinase Sgk3 (Homo sapiens, UniProt Q96BR1). Briefly: Inhibition of SGKL (unknown origin).
Data set [9] can be described thus: Half-life in dog at 1.00 mg/kg, iv administered as single dose. The conditions noted are these: in vivo. In kind it is ADME, organism-based, Canis lupus familiaris.
The nature of data set [10]: Drug concentration in 5XFAD mouse brain at 1200 ppm administered as rodent chow for 10 to 24 weeks. Type of data set: ADME, tissue-based. Particulars: in vivo, po, time 10-24 weeks, read-out: Ct. The gist of the method: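 WT or 5xFAD mice were started at 1.5 months of age on PLX5622 formulated at 1200 ppm in AIN-76A chow, with control chow as comparison. Feeding ran for 10 or 24 weeks. Terminal plasma and brain drug levels were then measured. Groups were sex-balanced and compared by two-tailed independent t-test.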

Data set [11] in a line: Toxicity in wildtype mouse assessed as time spent in center zone at 1200 ppm administered as rodent chow for 10 to 24 weeks by Open field test (reference value: 32.4 to 76.1 sec). The conditions noted are these: in vivo, po, time 10-24 weeks.
Data set [12] has as its system Mus musculus. Briefly: Antialzheimer activity in 5XFAD mouse assessed as average plaque volume in retro spinal cortex at 1200 ppm administered as rodent chow starting from 1.5 months and measured after 7 months by Thio-S staining based confocal microscopic analysis (reference value: 1174.18 to 2460.96 microm3). Particulars: route po, time 5.5 months, 4015 h. Type of data set: functional.

Data set [13] deals with Mus musculus. Briefly: Antialzheimer activity in 5XFAD mouse assessed as average diameter of claudin-5 blood vessels in Thio-S negative thalamus at 1200 ppm administered as rodent chow starting from 1.5 months and measured after 4 months by immunolabeling analysis. Type of data set: functional. The conditions noted are these: route po, time 2.5 months, 1825 h.
Data set [14] is described as follows: Effect on C1qa gene expression in 5XFAD mouse cortex at 1200 ppm administered as rodent chow starting from 1.5 months and measured after 7 months by RNA-Seq analysis (reference value: 31.609 to 64.988 RPKM). In kind it is functional. Particulars: route po, time 5.5 months, 4015 h. The procedure, abridged: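 WT and 5xFAD mice were treated with 1200 ppm PLX5622 chow or control chow from 1.5 to 7 months of age. Brains were microdissected into cortex, hippocampus and thalamus, and RNA was extracted from tissue powder. Whole-transcriptome RNA-Seq libraries were sequenced, with n = 4 per group per region (48 samples).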

Data set [15] can be described thus: Effect on Hexb gene expression in wild type mouse thalamus at 1200 ppm administered as rodent chow starting from 1.5 months and measured after 7 months by RNA-Seq analysis (reference value: 45.201 to 52.726 RPKM). Type of data set: functional. Particulars: route po, time 5.5 months, 4015 h.
The nature of data set [16]: Effect on Spi1 gene expression in 5XFAD mouse hippocampus at 1200 ppm administered as rodent chow starting from 1.5 months and measured after 7 months by RNA-Seq analysis (reference value: 2.582 to 3.674 RPKM). Particulars: route po, time 5.5 months, 4015 h. In kind it is functional.
Data set [17] can be described thus: Effect on Spi1 gene expression in 5XFAD mouse thalamus at 1200 ppm administered as rodent chow starting from 1.5 months and measured after 7 months by RNA-Seq analysis (reference value: 2.107 to 3.285 RPKM). The conditions noted are these: route po, time 5.5 months, 4015 h. In kind it is functional.
Data set [18] can be described thus: Prevention of St8sia5 gene downregulation in 5XFAD mouse hippocampus assessed as percent change in Reads Per kilo base per Million mapped reads at 1200 ppm administered as rodent chow starting from 1.5 months and measured after 7 months by RNA-Seq analysis (reference value: 42.024 to 86.833 %). In kind it is functional. The conditions noted are these: route po, time 5.5 months, 4015 h.

The target of data set [19] is T1, Macrophage colony-stimulating factor 1 receptor (Mus musculus) (UniProt P09581).
T1 sequence (whole entry): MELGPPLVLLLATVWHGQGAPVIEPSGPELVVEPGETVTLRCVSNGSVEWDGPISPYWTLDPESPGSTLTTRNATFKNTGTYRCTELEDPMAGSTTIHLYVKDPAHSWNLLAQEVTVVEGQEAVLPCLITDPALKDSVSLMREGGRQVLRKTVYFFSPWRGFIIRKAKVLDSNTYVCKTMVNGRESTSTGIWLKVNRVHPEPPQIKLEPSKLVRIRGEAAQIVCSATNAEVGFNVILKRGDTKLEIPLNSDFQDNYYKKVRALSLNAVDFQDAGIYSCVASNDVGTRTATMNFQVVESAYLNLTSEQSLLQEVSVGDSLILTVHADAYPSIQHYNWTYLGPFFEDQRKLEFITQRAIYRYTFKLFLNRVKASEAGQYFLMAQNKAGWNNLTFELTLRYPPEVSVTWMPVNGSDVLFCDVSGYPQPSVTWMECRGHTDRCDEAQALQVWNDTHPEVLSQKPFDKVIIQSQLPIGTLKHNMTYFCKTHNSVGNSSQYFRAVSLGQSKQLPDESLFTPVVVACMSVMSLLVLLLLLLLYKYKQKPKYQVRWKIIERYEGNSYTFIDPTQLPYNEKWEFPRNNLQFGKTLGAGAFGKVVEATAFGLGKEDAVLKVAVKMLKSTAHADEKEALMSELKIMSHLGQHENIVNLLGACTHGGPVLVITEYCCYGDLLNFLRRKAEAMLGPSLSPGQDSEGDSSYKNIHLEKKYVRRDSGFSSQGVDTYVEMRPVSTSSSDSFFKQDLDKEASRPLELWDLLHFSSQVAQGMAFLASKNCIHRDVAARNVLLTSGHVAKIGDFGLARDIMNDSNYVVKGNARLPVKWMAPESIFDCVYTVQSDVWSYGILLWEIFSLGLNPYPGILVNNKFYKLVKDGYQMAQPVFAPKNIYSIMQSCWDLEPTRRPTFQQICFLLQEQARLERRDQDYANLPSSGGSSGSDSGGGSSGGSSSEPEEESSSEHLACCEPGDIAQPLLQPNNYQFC
Briefly: In vivo inhibition of CSF1R in wildtype mouse assessed as number of Iba1 positive cells per FOV in thalamus cortex at 1200 ppm administered as rodent chow starting from 1.5 months to 4 months followed by compound removal and measured after 1 months by immunolabelling based confocal microscopic analysis (reference value: 232 to 320). In kind it is functional. The conditions noted are these: route po, time 2.5 months.

pIC50: −log10 of the molar value. Some results are limits rather than exact numbers.

Chain of Ephrin type-A receptor 5 (P54756 whole entry): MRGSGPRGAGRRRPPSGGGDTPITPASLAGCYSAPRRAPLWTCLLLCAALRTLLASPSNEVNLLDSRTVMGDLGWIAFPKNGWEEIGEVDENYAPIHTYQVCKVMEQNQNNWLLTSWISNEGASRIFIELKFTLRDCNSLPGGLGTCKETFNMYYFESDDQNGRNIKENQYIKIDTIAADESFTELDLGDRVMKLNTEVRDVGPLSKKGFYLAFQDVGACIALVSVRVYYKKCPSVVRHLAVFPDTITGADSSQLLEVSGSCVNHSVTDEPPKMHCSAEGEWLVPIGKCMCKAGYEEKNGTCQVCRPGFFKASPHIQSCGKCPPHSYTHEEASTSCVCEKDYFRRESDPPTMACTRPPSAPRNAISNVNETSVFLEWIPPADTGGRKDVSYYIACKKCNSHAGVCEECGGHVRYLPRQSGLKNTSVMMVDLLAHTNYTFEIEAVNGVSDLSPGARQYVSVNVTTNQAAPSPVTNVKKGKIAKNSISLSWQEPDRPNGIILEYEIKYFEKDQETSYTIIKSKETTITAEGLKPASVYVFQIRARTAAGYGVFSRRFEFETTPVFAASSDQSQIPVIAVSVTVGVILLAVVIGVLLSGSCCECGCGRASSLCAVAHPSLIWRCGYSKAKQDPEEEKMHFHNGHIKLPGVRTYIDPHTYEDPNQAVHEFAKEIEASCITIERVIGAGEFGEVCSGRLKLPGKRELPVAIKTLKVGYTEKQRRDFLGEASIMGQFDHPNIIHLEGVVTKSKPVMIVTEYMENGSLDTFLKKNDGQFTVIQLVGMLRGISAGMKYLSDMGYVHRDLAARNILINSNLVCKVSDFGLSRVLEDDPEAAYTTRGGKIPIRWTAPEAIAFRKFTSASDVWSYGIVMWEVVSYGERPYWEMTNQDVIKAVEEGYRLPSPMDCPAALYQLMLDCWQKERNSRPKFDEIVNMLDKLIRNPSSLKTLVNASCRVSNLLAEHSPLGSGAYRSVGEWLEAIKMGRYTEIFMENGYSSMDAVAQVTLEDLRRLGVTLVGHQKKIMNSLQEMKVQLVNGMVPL
Chain of Serine/threonine-protein kinase Sgk3 (Q96BR1 whole entry): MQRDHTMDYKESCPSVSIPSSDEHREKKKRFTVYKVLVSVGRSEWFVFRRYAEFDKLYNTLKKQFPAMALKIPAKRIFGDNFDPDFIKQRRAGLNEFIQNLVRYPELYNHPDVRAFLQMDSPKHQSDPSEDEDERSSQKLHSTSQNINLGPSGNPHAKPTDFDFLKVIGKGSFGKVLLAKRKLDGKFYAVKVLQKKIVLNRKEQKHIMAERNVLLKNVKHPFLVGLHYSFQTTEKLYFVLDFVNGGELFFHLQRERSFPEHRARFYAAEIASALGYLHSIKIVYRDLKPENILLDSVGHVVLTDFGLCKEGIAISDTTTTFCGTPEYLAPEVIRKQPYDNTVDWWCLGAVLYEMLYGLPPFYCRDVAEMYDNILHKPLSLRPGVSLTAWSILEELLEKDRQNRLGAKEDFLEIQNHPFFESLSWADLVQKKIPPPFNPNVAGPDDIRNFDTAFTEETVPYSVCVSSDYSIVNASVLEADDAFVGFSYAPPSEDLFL
Chain of Ribosomal protein S6 kinase alpha-6 (Q9UK32 whole entry): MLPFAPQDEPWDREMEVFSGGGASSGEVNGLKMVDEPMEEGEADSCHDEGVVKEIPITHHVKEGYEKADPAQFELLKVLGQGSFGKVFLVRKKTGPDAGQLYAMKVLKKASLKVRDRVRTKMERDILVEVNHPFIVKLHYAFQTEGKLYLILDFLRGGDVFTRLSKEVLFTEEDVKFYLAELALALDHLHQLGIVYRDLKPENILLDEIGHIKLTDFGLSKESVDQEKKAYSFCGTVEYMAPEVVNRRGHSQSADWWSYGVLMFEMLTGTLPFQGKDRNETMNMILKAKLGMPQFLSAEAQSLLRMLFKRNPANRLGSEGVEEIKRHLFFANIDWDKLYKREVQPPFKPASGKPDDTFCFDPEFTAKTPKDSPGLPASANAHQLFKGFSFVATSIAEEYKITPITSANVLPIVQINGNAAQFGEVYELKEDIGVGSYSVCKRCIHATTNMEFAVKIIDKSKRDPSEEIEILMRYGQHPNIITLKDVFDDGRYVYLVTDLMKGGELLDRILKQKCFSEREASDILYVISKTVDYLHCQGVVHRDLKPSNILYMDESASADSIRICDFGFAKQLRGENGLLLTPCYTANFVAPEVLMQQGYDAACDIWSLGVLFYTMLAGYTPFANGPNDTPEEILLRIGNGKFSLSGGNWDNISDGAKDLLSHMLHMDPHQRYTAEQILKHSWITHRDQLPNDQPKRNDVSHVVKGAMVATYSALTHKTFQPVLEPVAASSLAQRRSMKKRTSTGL
Chain of Cyclin-dependent kinase 1/cyclin B1 (P06493 whole entry, canonical isoform): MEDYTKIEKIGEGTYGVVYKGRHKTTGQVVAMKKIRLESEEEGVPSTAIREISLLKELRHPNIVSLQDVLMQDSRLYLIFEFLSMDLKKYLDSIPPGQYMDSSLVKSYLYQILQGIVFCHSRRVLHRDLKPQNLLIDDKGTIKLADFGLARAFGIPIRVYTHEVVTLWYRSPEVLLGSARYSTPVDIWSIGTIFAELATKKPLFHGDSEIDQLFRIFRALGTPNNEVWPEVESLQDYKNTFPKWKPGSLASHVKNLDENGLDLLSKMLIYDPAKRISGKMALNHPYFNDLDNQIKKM
Chain of Cyclin-dependent kinase 1/cyclin B1 (P14635 whole entry, further chain, canonical isoform): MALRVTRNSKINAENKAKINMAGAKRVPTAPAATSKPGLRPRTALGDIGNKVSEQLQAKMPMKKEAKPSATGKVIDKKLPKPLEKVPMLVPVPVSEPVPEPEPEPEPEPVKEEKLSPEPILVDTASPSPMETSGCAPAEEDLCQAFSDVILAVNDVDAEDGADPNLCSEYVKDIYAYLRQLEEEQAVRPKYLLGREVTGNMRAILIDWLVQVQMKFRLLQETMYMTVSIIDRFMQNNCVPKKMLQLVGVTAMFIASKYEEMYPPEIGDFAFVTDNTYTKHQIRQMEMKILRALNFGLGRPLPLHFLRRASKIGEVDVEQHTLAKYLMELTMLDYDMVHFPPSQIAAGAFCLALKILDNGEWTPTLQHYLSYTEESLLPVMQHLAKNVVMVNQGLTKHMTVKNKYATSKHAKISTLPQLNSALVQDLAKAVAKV
Chain of Serine/threonine-protein kinase PLK1 (P53350 whole entry): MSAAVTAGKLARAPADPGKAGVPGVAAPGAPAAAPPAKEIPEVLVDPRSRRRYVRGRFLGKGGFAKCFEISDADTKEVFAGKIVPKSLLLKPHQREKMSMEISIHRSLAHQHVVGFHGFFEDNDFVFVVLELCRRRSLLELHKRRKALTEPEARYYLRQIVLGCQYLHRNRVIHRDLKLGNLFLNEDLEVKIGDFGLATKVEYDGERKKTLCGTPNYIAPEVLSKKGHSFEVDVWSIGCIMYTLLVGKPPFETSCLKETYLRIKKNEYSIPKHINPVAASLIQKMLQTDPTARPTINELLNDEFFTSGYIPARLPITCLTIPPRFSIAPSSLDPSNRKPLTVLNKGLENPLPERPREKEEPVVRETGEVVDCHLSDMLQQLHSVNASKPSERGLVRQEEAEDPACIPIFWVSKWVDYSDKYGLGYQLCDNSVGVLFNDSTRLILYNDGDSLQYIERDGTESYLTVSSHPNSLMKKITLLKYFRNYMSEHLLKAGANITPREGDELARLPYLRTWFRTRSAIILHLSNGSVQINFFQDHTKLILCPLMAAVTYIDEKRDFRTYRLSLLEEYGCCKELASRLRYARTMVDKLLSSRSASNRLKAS
Chain of Casein kinase I isoform epsilon (P49674 whole entry, canonical isoform): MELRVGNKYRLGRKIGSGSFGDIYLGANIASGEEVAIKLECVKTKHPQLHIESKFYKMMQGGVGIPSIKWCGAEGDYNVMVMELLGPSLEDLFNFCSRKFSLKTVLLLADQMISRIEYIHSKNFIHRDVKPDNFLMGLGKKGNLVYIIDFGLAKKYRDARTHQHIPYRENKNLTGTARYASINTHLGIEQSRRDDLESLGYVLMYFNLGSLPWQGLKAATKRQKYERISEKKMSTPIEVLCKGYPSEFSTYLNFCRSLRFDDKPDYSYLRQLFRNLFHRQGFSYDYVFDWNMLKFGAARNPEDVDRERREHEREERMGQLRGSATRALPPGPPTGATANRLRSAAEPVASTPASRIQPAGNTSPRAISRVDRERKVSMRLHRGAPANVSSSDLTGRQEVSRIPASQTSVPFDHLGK
Chain of Glycogen synthase kinase-3 beta (P49841 whole entry): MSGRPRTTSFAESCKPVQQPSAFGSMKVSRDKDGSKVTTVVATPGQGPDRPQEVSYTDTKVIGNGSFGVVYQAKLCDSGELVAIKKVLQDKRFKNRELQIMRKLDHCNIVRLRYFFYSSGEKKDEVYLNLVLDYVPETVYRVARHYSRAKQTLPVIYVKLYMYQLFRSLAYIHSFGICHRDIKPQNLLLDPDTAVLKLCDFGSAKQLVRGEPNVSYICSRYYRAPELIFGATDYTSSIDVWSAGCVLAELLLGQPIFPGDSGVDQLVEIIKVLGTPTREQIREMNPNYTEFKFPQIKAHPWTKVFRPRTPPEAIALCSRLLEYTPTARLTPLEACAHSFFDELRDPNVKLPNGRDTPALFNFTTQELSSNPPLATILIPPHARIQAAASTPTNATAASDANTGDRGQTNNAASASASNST

In data set [1], `FC(F)(F)c1ccc(CNc2ccc(Cc3c[nH]c4ncc(Cl)cc34)cn2)cn1` [PEXIDARTINIB] registered a concentration at 2555 h of 12 µM.
As for `COc1ncc(F)cc1CNc1ccc(Cc2c[nH]c3ncc(C)cc23)c(F)n1` [PLX-5622], the pIC50 (in data set [2]; in data set [3]; in [4]; against Ephrin type-A receptor 5; in data set [5]; in data set [6]) was below 6.00 in each case. Further, the negative logarithm of the IC50 (pIC50) in data set [7] and in data set [8] was below 6.00 each time. The half-life in [9] was 15 h. In data set [10], the concentration came out at 3.47 µM. In addition, the Time in data set [11] came to 12.7 s. The Activity was 622.98 um3 in the data set on Mus musculus [12]; 1.854 um with Mus musculus [13]; 2.8 RPKM in data set [14]; 10.895 RPKM in [15]; 0.292 RPKM in [16]; 0 RPKM in data set [17]. Further, the Activity was 74.641% in [18] and 270 in [19].
